Columns and labels:
Homo sapiens [1] = organism: Homo sapiens; experiment: Selectivity ratio of Ki for human adenosine A3 receptor to Ki for human adenosine A2B receptor
How it was run: (§1)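 Ratios of Ki values at each human subtype to Ki at human A2B (HEK-293 membranes, [3H]DPCPX). Each Ki was derived by Cheng–Prusoff from IC50 of radioligand competition binding in membranes of transfected cells. Results are the mean of 3 experiments, each in duplicate.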

Adenosine receptor A3 = biological target: T1, Adenosine receptor A3 (Homo sapiens, UniProt P0DMS8); experiment: Displacement of [3H]NECA from human recombinant adenosine A3 receptor expressed in human HeLa cells by microplate beta scintillation counter; format: cell-based
T1 sequence (P0DMS8 whole entry): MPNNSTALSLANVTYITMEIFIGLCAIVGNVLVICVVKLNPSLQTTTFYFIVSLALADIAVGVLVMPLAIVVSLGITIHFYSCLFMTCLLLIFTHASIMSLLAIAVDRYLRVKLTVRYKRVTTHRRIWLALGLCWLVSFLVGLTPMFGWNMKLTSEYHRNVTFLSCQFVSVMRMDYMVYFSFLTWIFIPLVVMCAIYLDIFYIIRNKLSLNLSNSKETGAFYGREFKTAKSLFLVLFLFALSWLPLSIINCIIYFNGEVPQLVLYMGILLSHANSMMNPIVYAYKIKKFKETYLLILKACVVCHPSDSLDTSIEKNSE
How it was run: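 HeLa-A3 cell membranes were labelled with 30 nM [3H]NECA. Non-specific binding was defined with (R)-PIA. After 180 min at 25 °C, samples were filtered and counted by beta scintillation. Ki was calculated by Cheng–Prusoff from IC50 obtained by non-linear regression. Weak or poorly soluble compounds were reported as % inhibition of specific binding at a single concentration. Mean of 3 experiments in duplicate.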

Adenosine receptor A2a = Adenosine receptor A2a (Homo sapiens, UniProt P29274); experiment: Displacement of [3H]ZM241385 from human recombinant adenosine A2A receptor expressed in human HeLa cells by microplate beta scintillation counter; format: cell-based
How it was run: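 Competition used HeLa cell membranes expressing human A2A with [3H]ZM241385. Non-specific binding was set with NECA. Incubation was 30 min at 25 °C, then filtration and beta scintillation counting. IC50 from non-linear regression was converted to Ki (Cheng–Prusoff). Weak or poorly soluble compounds were reported as % inhibition of specific binding at a single concentration. Three experiments, each in duplicate.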

Homo sapiens [2] = organism: Homo sapiens; experiment: Selectivity ratio of Ki for human adenosine A2A receptor to Ki for human adenosine A2B receptor; how it was run: as §1
Homo sapiens [3] = organism: Homo sapiens; experiment: Selectivity ratio of Ki for human adenosine A1 receptor to Ki for human adenosine A2B receptor; how it was run: as §1
Adenosine receptor A1 = biological target: T2, Adenosine receptor A1 (Homo sapiens, UniProt P30542); experiment: Displacement of [3H]DPCPX from human recombinant adenosine A1 receptor expressed in CHO cells by microplate beta scintillation counter; format: cell-based
T2 sequence (P30542 whole entry): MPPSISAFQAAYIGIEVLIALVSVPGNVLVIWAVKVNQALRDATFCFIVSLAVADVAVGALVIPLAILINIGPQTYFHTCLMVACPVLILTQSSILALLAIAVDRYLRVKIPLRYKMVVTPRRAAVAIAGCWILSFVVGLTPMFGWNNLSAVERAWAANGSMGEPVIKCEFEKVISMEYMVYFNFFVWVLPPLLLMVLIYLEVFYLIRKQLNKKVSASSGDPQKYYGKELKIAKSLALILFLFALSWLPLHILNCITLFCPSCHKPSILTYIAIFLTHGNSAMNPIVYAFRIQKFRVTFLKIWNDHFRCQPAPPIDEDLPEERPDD
How it was run: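 Membranes from CHO cells expressing human A1 were labelled with 2 nM [3H]DPCPX. Non-specific binding was defined with (R)-PIA. Incubation ran 60 min at 25 °C, then samples were filtered and counted by beta scintillation. IC50 came from non-linear regression, and Ki from Cheng–Prusoff. Weak or poorly soluble compounds were reported as % inhibition of specific binding at a single concentration. Mean of 3 experiments, each in duplicate.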

Adenosine receptor A2b = biological target: T3, Adenosine receptor A2b (Homo sapiens, UniProt P29275); experiment: Displacement of [3H]DPCPX from human recombinant adenosine A2B receptor expressed in HEK293 cells by microplate beta scintillation counter; format: cell-based
T3 sequence (P29275 whole entry): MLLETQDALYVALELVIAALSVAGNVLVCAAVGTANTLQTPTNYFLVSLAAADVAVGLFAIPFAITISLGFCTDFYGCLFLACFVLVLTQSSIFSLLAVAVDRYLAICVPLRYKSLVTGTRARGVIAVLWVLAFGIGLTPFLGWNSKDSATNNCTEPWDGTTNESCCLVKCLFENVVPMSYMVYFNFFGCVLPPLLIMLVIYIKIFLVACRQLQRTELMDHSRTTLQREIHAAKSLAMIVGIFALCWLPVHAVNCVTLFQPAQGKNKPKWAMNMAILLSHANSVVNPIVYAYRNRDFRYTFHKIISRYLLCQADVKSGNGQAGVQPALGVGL
How it was run: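 Membranes from HEK-293 cells expressing human A2B were labelled with 35 nM [3H]DPCPX. Incubation ran 30 min at 25 °C, followed by filtration and beta scintillation counting. IC50 was fitted by non-linear regression and converted to Ki by Cheng–Prusoff. Weak or poorly soluble compounds were given as % inhibition of specific binding at a single concentration. n = 3, each in duplicate.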

Chain of Adenosine receptor A2a (P29274 whole entry): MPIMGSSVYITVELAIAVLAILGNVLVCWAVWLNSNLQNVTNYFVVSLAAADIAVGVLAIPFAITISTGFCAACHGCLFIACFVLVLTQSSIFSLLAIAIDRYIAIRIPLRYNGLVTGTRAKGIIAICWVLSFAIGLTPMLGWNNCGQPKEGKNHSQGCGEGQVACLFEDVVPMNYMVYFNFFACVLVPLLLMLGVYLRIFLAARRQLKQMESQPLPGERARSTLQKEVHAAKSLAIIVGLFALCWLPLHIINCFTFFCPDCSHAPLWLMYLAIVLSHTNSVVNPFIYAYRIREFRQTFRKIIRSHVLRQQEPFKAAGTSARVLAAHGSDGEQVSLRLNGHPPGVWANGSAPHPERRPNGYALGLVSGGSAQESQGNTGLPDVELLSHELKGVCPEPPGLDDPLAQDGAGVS

SMILES	Ratio Ki (Homo sapiens [1])	Ki (Adenosine receptor A3) [nM]	Ki (Adenosine receptor A2a) [nM]	Ratio Ki (Homo sapiens [2])	Ratio Ki (Homo sapiens [3])	Ki (Adenosine receptor A1) [nM]	Ki (Adenosine receptor A2b) [nM]
CCCn1c(=O)c2[nH]c(-c3ccccc3)nc2n(CCSCC)c1=O	0.6	117	1450	7.6	0.5	93.3	191
CCn1c(=O)c2[nH]c(Cc3cccs3)nc2n(Cc2cccs2)c1=O	5.9	813	3980	28.9	4.9	676	138

— ChEMBL document CHEMBL1157555, “Synthesis and pharmacological evaluation of novel 1,3,8- and 1,3,7,8-substituted xanthines as adenosine receptor antagonists” (Bioorg Med Chem, 2010)
